# According to ChEMBL document CHEMBL1145964, “Antineoplastic agents. 487. Synthesis and biological evaluation of the antineoplastic agent 3,4-methylenedioxy-5,4'-dimethoxy-3'-amino-Z-stilbene and derived amino acid amides” (J Med Chem, 2003):
# Several values for one entry are separate records, joined by “and”; a condition that tells them apart may be missing. Equal values may be shown once.
# Legend:
# [1] = molecular target: Tubulin alpha chain (Sus scrofa) (UniProt P02550); experiment: Percent inhibitory activity (5 uM) against colchicine binding to […]; settings: Homo sapiens
# [2] = molecular target: Tubulin alpha chain (Sus scrofa) (UniProt P02550); experiment: Percent inhibitory activity (2 uM) against colchicine binding to tubulin […]; settings: Homo sapiens
# In short: (§1)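 Binding of [³H]colchicine to purified tubulin, not a cell assay: reaction mixtures held 1.0 µM tubulin, 5.0 µM [³H]colchicine and test compound at 2 or 5 µM as indicated. Read-out is percent inhibition of colchicine binding.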
# [3] = molecular target: Tubulin alpha chain (Sus scrofa) (UniProt P02550); experiment: Percent inhibitory activity (5 uM) against colchicine binding to tubulin […]; settings: Homo sapiens; in short: as §1
# [4] = molecular target: Tubulin alpha chain (Sus scrofa) (UniProt P02550); experiment: Percent inhibitory activity (100 uM) against colchicine binding to tubulin […]; settings: Homo sapiens
# In short: (§2)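 Cell-free colchicine-binding test: reaction mixtures held 1.0 µM tubulin, 5.0 µM [³H]colchicine and inhibitor at the stated level; percent inhibition of radiolabel binding recorded.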
# [5] = tested on: MCF7; experiment: Inhibitory activity against breast MCF-7 cell line; type: functional; settings: Homo sapiens
# [6] = tested on: MCF7; experiment: Mitotic index in MCF-7 breast cancer cells was determined; type: functional, Homo sapiens
# [7] = Inhibitory activity against lung NSC NCI-H460 cell line; type: functional; settings: Homo sapiens
# [8] = tested on: P388; experiment: Inhibitory activity against leukemia P388 cell line; type: functional; settings: Mus musculus, read-out: ED50 (the source's name)
# [9] = Inhibitory activity against pancreatic BXPC-3 cell line; type: functional; settings: Homo sapiens
# [10] = tested on: Tubulin; experiment: Inhibitory activity against tubulin (1.0 mg/mL) assembly was determined; settings: Homo sapiens
# [11] = Inhibitory activity against colon KM2OL2 cell line; type: functional; settings: Homo sapiens
# [12] = Inhibitory activity against prostate DU145 cell line; type: functional; settings: Homo sapiens, DU-145
# [13] = Inhibitory activity against CNS SF-295 cell line; type: functional; settings: Homo sapiens
# [14] = species on record: Mus musculus; experiment: Inhibitory activity against murine colon 26 adenocarcinoma cell; type: functional
# [15] = Inhibitory activity against prostate DU145; type: functional; settings: Homo sapiens, DU-145, Prostate gland
# [16] = Inhibitory activity against pancreatic cell line BXPC-3; type: functional; settings: Homo sapiens
# [17] = tested on: MCF7; experiment: Inhibitory activity against breast cancer cell line MCF-7; type: functional; settings: Homo sapiens
# [18] = tested on: Tubulin; experiment: Inhibitory activity against tubulin (1.0 mg/mL) assembly was determined; settings: Homo sapiens; remark: listed apart in the source
# [19] = molecular target: Tubulin alpha chain (Sus scrofa) (UniProt P02550); experiment: Percent inhibitory activity (20 uM) against colchicine binding to tubulin […]; settings: Homo sapiens; in short: as §2
# Tubulin alpha chain (Sus scrofa), sequence (P02550 whole entry, looked up): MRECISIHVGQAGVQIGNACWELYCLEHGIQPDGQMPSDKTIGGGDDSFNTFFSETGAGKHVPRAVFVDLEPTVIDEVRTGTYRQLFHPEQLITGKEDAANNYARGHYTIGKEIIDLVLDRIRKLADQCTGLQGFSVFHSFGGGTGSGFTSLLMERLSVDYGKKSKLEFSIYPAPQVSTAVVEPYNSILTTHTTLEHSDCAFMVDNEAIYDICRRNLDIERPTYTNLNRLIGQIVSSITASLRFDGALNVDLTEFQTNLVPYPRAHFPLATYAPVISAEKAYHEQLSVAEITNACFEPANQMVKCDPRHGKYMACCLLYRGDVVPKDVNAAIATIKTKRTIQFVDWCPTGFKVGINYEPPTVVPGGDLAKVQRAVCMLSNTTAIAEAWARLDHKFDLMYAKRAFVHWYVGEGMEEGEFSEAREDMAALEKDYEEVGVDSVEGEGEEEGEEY
SMILES,inhibition [4],GI50 [5],EC50 [8],IC50 [10],GI50 [17],IC50 [18],inhibition [19],inhibition [1],inhibition [2],inhibition [3],Mitotic index [6],GI50 [7],GI50 [9],GI50 [11],GI50 [12],GI50 [13],IC50 [14],GI50 [15],GI50 [16]
COc1ccc(/C=C\c2cc(OC)c3c(c2)OCO3)cc1N [listing 1 of 2 here],,,,,,,,95%,84% and 87%,94%,,,,,,,,,
COc1ccc(/C=C\c2cc(OC)c(OC)c(OC)c2)cc1O [COMBRETASTATIN A4],,,,2.1 µM,,,,,,,57,,,,,,0.018 µM,,
COc1ccc(/C=C\c2cc(OC)c(OC)c(OC)c2)cc1N,,,,,,,,,,,,,,,,,0.0051 µM,,
COc1ccc(/C=C\c2cc(OC)c3c(c2)OCO3)cc1N.Cl,,0.0042 µg/mL,0.0388 µg/mL,,,,,,,,,0.0057 µg/mL,0.075 µg/mL,0.035 µg/mL,0.0082 µg/mL,0.0082 µg/mL,,,
COc1ccc(/C=C\c2cc(OC)c3c(c2)OCO3)cc1O [Combretastatin A-2],,0.0042 µg/mL,0.016 µg/mL,,,,,,79%,92%,,0.043 µg/mL,0.014 µg/mL,0.47 µg/mL,0.0054 µg/mL,0.0083 µg/mL,,,
COc1ccc(/C=C\c2cc(OC)c3c(c2)OCO3)cc1N [listing 2 of 2 here],,0.0047 µg/mL,,3.1 µM,,,,,,,,0.005 µg/mL,,,,,,,
COc1ccc(/C=C\c2cc(OC)c3c(c2)OCO3)cc1NC(=O)C(N)Cc1ccc(O)cc1 (stereo not given),19%,0.035 µg/mL,0.0475 µg/mL,> 40 µM,,,,,,,44,0.012 µg/mL,0.0067 µg/mL,0.022 µg/mL,0.018 µg/mL,0.0097 µg/mL,,,
COc1ccc(/C=C/c2cc(OC)c3c(c2)OCO3)cc1P(=O)([O-])O.[Na+],,0.045 µg/mL,0.025 µg/mL,,,,,,,,,0.41 µg/mL,2.1 µg/mL,3.8 µg/mL,0.053 µg/mL,0.042 µg/mL,,,

# Further lines, with some results ahead:
inhibition [4],GI50 [5],EC50 [8],IC50 [10],GI50 [17],IC50 [18],inhibition [19],SMILES,inhibition [1],inhibition [2],inhibition [3],Mitotic index [6],GI50 [7],GI50 [9],GI50 [11],GI50 [12],GI50 [13],IC50 [14],GI50 [15],GI50 [16]
16%,0.044 µg/mL,0.0585 µg/mL,> 40 µM,,,,COc1ccc(/C=C\c2cc(OC)c3c(c2)OCO3)cc1NC(=O)C(N)Cc1ccccc1 (stereo not given),,,,52,0.044 µg/mL,0.2 µg/mL,0.034 µg/mL,0.04 µg/mL,1.7 µg/mL,,,
15%,0.05 µg/mL,0.332 µg/mL,> 40 µM,,,,COc1ccc(/C=C\c2cc(OC)c3c(c2)OCO3)cc1NC(=O)C(N)CS (stereo not given),,,,42,0.032 µg/mL,0.2 µg/mL,0.055 µg/mL,0.0046 µg/mL,0.037 µg/mL,,,
,,0.227 µg/mL,,0.36 µg/mL,0.39 µM,,COc1ccc(/C=C\c2cc(OC)c3c(c2)OCO3)cc1[N+](=O)[O-],,,,,0.35 µg/mL,,0.45 µg/mL,,0.33 µg/mL,,0.64 µg/mL,0.38 µg/mL
,> 10 µg/mL,> 10 µg/mL,,,,,COc1ccc(/C=C/c2cc(OC)c3c(c2)OCO3)cc1[N+](=O)[O-],,,,,> 10 µg/mL,> 10 µg/mL,> 10 µg/mL,> 10 µg/mL,4.6 µg/mL,,,
64%,0.017 µg/mL,0.172 µg/mL,> 40 µM,,,22%,COc1ccc(/C=C\c2cc(OC)c3c(c2)OCO3)cc1NC(=O)C(N)CO (stereo not given),,,,35,0.042 µg/mL,0.027 µg/mL,0.019 µg/mL,0.014 µg/mL,0.049 µg/mL,,,
14%,0.037 µg/mL,0.306 µg/mL,> 40 µM,,,,COc1ccc(/C=C\c2cc(OC)c3c(c2)OCO3)cc1NC(=O)C(N)C(C)C (stereo not given),,,,48,0.064 µg/mL,0.012 µg/mL,0.019 µg/mL,0.036 µg/mL,0.055 µg/mL,,,
66%,0.014 µg/mL,0.0199 µg/mL,> 40 µM,,,31%,COc1ccc(/C=C\c2cc(OC)c3c(c2)OCO3)cc1NC(=O)CN,,,,52,0.0042 µg/mL,0.025 µg/mL,0.012 µg/mL,0.0028 µg/mL,0.059 µg/mL,,,
16%,0.035 µg/mL,0.0653 µg/mL,> 40 µM,,,,COc1ccc(/C=C\c2cc(OC)c3c(c2)OCO3)cc1NC(=O)C(N)Cc1c[nH]c2ccccc12 (stereo not given),,,,57,0.053 µg/mL,0.044 µg/mL,0.018 µg/mL,0.04 µg/mL,0.042 µg/mL,,,
